Source: ChEMBL document CHEMBL1135770, “Synthesis and transporter binding properties of 3beta-[4'-(phenylalkyl, -phenylalkenyl, and -phenylalkynyl)phenyl]tropane-2beta-carboxylic acid methyl esters: evidence of a remote phenyl binding domain on the dopamine transporter” (J Med Chem, 2002)

Tests used:
[1] = target: T1, Norepinephrine transporter (Rattus norvegicus, UniProt Q9WTR4); experiment: Tested for the binding affinity towards Norepinephrine transporter in rat cerebral cortex by displacing [3H]nisoxetine radioligand; assay type: tissue-based
In short: (§1)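 Competition binding with 0.5 nM [³H]nisoxetine as final radioligand concentration.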

[2] = target: Sodium-dependent dopamine transporter (Rattus norvegicus, UniProt P23977); experiment: 50% Inhibition against dopamine transporter (DAT) in rat striatal tissue by displacing [3H]WIN-35428 radioligand; assay type: tissue-based, Striatum
In short: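 Competition binding with 0.5 nM [³H]WIN35,428 as final radioligand concentration.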

[3] = target: T2, Sodium-dependent serotonin transporter (Rattus norvegicus, UniProt P31652); experiment: Tested for the binding affinity towards Serotonin transporter in rat midbrain tissue by displacing [3H]paroxetine radioligand; assay type: tissue-based
In short: (§2)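 Competition binding with 0.2 nM [³H]paroxetine as final radioligand concentration.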

[4] = target: T2, Sodium-dependent serotonin transporter; experiment: 50% Inhibition against Serotonin transporter in rat midbrain tissue by displacing [3H]paroxetine radioligand; assay type: tissue-based; in short: as §2
[5] = target: T1, Norepinephrine transporter; experiment: 50% Inhibition against Norepinephrine transporter in rat cerebral cortex by displacing [3H]nisoxetine radioligand; assay type: tissue-based; in short: as §1

T2 sequence (P31652 whole entry): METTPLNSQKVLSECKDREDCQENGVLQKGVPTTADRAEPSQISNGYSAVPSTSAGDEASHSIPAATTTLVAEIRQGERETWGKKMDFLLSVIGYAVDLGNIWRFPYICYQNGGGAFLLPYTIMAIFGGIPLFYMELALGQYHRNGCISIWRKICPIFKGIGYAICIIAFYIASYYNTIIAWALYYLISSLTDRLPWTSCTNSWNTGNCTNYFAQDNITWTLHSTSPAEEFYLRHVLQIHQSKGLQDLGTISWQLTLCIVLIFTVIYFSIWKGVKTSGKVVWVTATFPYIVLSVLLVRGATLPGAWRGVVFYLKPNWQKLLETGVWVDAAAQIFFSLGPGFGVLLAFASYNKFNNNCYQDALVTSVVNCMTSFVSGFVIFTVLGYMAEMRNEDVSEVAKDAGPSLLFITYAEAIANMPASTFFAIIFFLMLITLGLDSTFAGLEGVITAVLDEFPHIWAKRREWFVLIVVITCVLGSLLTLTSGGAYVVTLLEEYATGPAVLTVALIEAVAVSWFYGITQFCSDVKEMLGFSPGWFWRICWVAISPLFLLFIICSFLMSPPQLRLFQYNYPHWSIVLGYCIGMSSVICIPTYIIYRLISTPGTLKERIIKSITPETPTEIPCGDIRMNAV
T1 sequence (Q9WTR4 whole entry): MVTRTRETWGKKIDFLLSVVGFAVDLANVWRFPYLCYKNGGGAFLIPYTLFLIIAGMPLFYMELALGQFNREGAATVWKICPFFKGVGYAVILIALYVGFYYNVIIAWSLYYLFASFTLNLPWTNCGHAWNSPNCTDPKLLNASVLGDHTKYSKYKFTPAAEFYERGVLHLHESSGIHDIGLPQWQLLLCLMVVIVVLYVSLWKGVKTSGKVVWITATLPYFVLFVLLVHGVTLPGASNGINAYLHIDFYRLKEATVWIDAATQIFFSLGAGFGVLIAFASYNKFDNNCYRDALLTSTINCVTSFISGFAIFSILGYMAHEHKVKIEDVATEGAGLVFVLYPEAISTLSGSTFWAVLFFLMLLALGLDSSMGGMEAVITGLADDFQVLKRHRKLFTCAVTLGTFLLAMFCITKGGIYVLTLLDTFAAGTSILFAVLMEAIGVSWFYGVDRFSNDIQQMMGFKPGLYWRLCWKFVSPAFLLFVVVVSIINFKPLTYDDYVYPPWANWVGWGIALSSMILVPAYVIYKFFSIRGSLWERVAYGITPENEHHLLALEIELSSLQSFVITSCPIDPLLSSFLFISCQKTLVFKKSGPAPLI
Sequence of Sodium-dependent dopamine transporter (P23977 whole entry): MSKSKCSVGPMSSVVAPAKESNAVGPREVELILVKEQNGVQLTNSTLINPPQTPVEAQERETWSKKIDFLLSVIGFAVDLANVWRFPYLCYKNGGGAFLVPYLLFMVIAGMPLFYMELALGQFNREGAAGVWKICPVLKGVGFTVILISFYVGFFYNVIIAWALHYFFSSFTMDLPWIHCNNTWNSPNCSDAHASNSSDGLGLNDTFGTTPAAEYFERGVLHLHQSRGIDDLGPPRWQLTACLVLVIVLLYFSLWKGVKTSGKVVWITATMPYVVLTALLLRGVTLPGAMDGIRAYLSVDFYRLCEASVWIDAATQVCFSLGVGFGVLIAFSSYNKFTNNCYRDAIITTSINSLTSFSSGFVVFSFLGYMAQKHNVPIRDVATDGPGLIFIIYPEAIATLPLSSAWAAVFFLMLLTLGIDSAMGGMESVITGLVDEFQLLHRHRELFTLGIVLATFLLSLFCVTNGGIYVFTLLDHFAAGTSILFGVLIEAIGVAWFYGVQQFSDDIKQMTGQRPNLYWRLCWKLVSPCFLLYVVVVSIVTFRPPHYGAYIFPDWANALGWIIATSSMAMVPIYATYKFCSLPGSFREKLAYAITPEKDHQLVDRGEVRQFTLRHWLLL

Row | SMILES | Ki [1] | IC50 [2] | Ki [3] | IC50 [4] | IC50 [5]
1 | COC(=O)[C@@H]1C2CC[C@H](C[C@@H]1c1ccccc1)N2C | 55 nM |  |  |  | 
2 | COC(=O)C1[C@@H](c2ccc(CCCCc3ccccc3)cc2)CC2CC[C@H]1N2C (stereo partly specified) | 1390 nM | 228 nM | 439 nM | 4820 nM | 2310 nM
3 | CCCc1ccc([C@H]2CC3CC[C@H](C2C(=O)OC)N3C)cc1 (stereo partly specified) | 2360 nM | 68.5 nM | 6.4 nM | 70.4 nM | 3920 nM
4 | COC(=O)C1[C@@H](c2ccc3ccccc3c2)CC2CC[C@H]1N2C (stereo partly specified) | 12.7 nM | 0.51 nM | 0.07 nM | 0.8 nM | 21.1 nM
5 | C=Cc1ccc([C@H]2CC3CC[C@H](C2C(=O)OC)N3C)cc1 (stereo partly specified) | 47 nM | 1.24 nM | 0.86 nM | 9.5 nM | 78 nM
6 | CC#Cc1ccc([C@H]2CC3CC[C@H](C2C(=O)OC)N3C)cc1 (stereo partly specified) | 494 nM | 2.37 nM | 1.43 nM | 15.7 nM | 820 nM
7 | COC(=O)C1[C@@H](c2ccc(C#CCCCCO)cc2)CC2CC[C@H]1N2C (stereo partly specified) | 5720 nM | 57 nM | 75 nM | 828 nM | 9500 nM
8 | COC(=O)C1[C@@H](c2ccc(C#CCc3ccccc3)cc2)CC2CC[C@H]1N2C (stereo partly specified) | 16.5 nM | 1.82 nM | 1.19 nM | 13.1 nM | 27.4 nM
9 | COC(=O)C1[C@@H](c2ccc(C#Cc3ccccc3)cc2)CC2CC[C@H]1N2C (stereo partly specified) | 209 nM | 3.7 nM | 4.3 nM | 46.8 nM | 347 nM
10 | COC(=O)C1[C@@H](c2ccc(C#CCCc3ccccc3)cc2)CC2CC[C@H]1N2C (stereo partly specified) | 885 nM | 6.28 nM | 198 nM | 2180 nM | 1470 nM
11 | COC(=O)C1C(c2ccc3ccccc3c2)CC2CC[C@H]1N2C (stereo partly specified) | 42.3 nM | 1.1 nM | 1.05 nM | 11.4 nM | 70.2 nM
12 | COC(=O)C1[C@@H](c2ccc(C#CCCCc3ccccc3)cc2)CC2CC[C@H]1N2C (stereo partly specified) | 2680 nM | 300 nM | 122 nM | 1340 nM | 4450 nM
13 | COC(=O)C1[C@@H](c2ccc(-c3ccccc3)cc2)CC2CC[C@H]1N2C (stereo partly specified) | 892 nM | 15.6 nM | 8.7 nM | 95.8 nM | 1480 nM
14 | COC(=O)C1[C@@H](c2ccc(CCc3ccccc3)cc2)CC2CC[C@H]1N2C (stereo partly specified) | 6.5 nM | 5.14 nM | 21.3 nM | 234 nM | 10.8 nM
15 | COC(=O)C1[C@@H](c2ccc(CCCc3ccccc3)cc2)CC2CC[C@H]1N2C (stereo partly specified) | 8500 nM | 351 nM | 113 nM | 1240 nM | 14200 nM
16 | C=C(c1ccccc1)c1ccc([C@H]2CC3CC[C@H](C2C(=O)OC)N3C)cc1 (stereo partly specified) | 4260 nM | 474 nM | 246 nM | 2710 nM | 7060 nM
17 | COC(=O)C1[C@@H](c2ccc(Cc3ccccc3)cc2)CC2CC[C@H]1N2C (stereo partly specified) | 606 nM | 526 nM | 658 nM | 7240 nM | 6670 nM
18 | COC(=O)C1[C@@H](c2ccc(/C=C/Cc3ccccc3)cc2)CC2CC[C@H]1N2C (stereo partly specified) | 759 nM | 15.8 nM | 71 nM | 781 nM | 1250 nM
19 | COC(=O)C1[C@@H](c2ccc(/C=C\c3ccccc3)cc2)CC2CC[C@H]1N2C (stereo partly specified) |  | 11.7 nM |  |  | 
20 | COC(=O)C1[C@@H](c2ccc(/C=C/c3ccccc3)cc2)CC2CC[C@H]1N2C (stereo partly specified) | 1180 nM | 3.09 nM | 30.5 nM | 335 nM | 1960 nM
21 | C/C=C\c1ccc([C@H]2CC3CC[C@H](C2C(=O)OC)N3C)cc1 (stereo partly specified) | 958 nM | 5.29 nM | 1.04 nM | 11.4 nM | 1590 nM
22 | COC(=O)C1C2CC[C@H](C[C@H]1c1ccc(C)cc1)N2C (stereo partly specified) | 36 nM |  |  |  | 60 nM
23 | C#Cc1ccc([C@H]2CC3CC[C@H](C2C(=O)OC)N3C)cc1 (stereo partly specified) | 50.1 nM | 1.2 nM | 0.4 nM | 4.4 nM | 83.2 nM
24 | CCc1ccc([C@H]2C[C@H]3CCC(C2C(=O)OC)N3C)cc1 (stereo partly specified) | 2360 nM |  | 2.58 nM |  | 
25 | COC(=O)C1=C(c2ccc3ccccc3c2)CC2CCC1N2C (stereo unspecified) | 224 nM | 5.17 nM | 31.4 nM | 345 nM | 372 nM
